Reference: ChEMBL document CHEMBL2169820, “Synthesis and biological activities of polyquinoline derivatives: new Bcl-2 family protein modulators” (Eur J Med Chem, 2012)

molecular target: Bcl-2-like protein 1 (Homo sapiens, UniProt Q07817); assay: Inhibition of Bcl-XL-mediated cell death reduction expressed in serum starved mouse 3T3 cells assessed as residual cell viability at 5 uM incubated for 96 hrs by propidium iodide staining based FACS method; details: NIH3T3
Summary of the method: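 3T3 cells infected with pMig-hBcl-xL vector to overexpress human Bcl-xL, maintained in DMEM/10% FBS. Compound 5 µM given under serum starvation; % residual viability scored at 96 h by propidium iodide staining and FACS.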

Sequence of Bcl-2-like protein 1 (Q07817 whole entry): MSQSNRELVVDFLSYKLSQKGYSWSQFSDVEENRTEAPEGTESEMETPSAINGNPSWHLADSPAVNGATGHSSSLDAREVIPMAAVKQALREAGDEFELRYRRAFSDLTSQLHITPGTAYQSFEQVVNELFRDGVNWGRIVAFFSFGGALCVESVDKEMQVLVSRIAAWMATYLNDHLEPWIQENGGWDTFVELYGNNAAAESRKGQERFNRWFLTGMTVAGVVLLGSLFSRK

SMILES | Activity
CCCOc1nc2cc(-c3cc4ccccc4nc3N3CCCC3)cc(C(C)C)c2cc1-c1cc(C(C)C)c2ccc(N3CCCC3)nc2c1 | 90.5%
CCCOc1nc2cc(-c3cc4ccccc4nc3N3CCOCC3)cc(C(C)C)c2cc1-c1cc(C(C)C)c2ccc(N3CCCC3)nc2c1 | 93.4%
CCCOc1nc2cc(-c3cc4ccccc4nc3N3CCOCC3)cc(C(C)C)c2cc1-c1cc(C(C)C)c2ccc(N3CCOCC3)nc2c1 | 81.6%
CCCOc1nc2cc(-c3cc4ccccc4nc3N3CCCC3)cc(C(C)C)c2cc1-c1cc(C(C)C)c2ccc(OCC)nc2c1 | 94.5%
CCOc1nc2cc(-c3cc4ccccc4nc3N3CCCC3)cc(C(C)C)c2cc1-c1cc(C(C)C)c2ccc(N3CCCC3)nc2c1 | 95.1%
CCCOc1nc2cc(-c3cc4ccccc4nc3N3CCOCC3)cc(C(C)C)c2cc1-c1cc(C(C)C)c2ccc(OCC)nc2c1 | 95.2%
CCOc1nc2ccccc2cc1-c1cc(C(C)C)c2cc(-c3cc(C(C)C)c4ccc(N5CCOCC5)nc4c3)c(OCC)nc2c1 | 93.6%
CCCOc1ccc2c(C(C)C)cc(-c3cc4ccccc4nc3N3CCCC3)cc2n1 | 84.4%
CCOc1ccc2c(C(C)C)cc(-c3cc4c(C(C)C)cc(-c5cc6ccccc6nc5N5CCCC5)cc4nc3OCC)cc2n1 | 95.3%
CCCOc1ccc2c(C(C)C)cc(-c3cc4c(C(C)C)cc(-c5cc6ccccc6nc5N5CCCC5)cc4nc3OCC)cc2n1 | 96.4%
CCCOc1ccc2c(C(C)C)cc(-c3cc4c(C(C)C)cc(-c5cc6ccccc6nc5N5CCOCC5)cc4nc3OCCC)cc2n1 | 92.3%
CCOc1nc2cc(-c3cc4ccccc4nc3N3CCOCC3)cc(C(C)C)c2cc1-c1cc(C(C)C)c2ccc(N3CCCC3)nc2c1 | 92.2%
CCOc1nc2cc(-c3cc4ccccc4nc3N3CCCC3)cc(C(C)C)c2cc1-c1cc(C(C)C)c2ccc(N3CCOCC3)nc2c1 | 91%
CCCOc1ccc2c(C(C)C)cc(-c3cc4c(C(C)C)cc(-c5cc6ccccc6nc5N5CCCC5)cc4nc3OCCC)cc2n1 | 92.8%
CCCOc1nc2ccccc2cc1-c1cc(C(C)C)c2ccc(N3CCCC3)nc2c1 | 86.8%
CCOc1nc2ccccc2cc1-c1cc(C(C)C)c2cc(-c3cc(C(C)C)c4ccc(N5CCCC5)nc4c3)c(OCC)nc2c1 | 92.3%
